Laboratory results as given in ChEMBL document CHEMBL1764950, “Diphenylamine-based retinoid antagonists: regulation of RAR and RXR function depending on the N-substituent” (Bioorg Med Chem, 2011).
Calls of active or inactive are those of the source. No cut-off for these calls is given here.

What was measured:
HL-60 [1] = assay: Synergistic induction of human HL60 cell differentiation in presence of RAR agonist Am80 at 1 X 10^-10 M; format: functional
In short: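 Synergy was tested in HL-60 cells given test compound together with 1 × 10⁻¹⁰ M Am80 for 4 days, with each agent also assayed alone. Differentiation was scored by NBT reduction (0.2% NBT, 200 ng/mL TPA, 20 min, 37 °C; ≥200 cells). SEC₅₀ is the concentration giving 50% differentiated cells in the presence of Am80.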

HL-60 [2] = assay: Induction of human HL60 cell differentiation by NBT reduction assay; format: functional, cell-based
In short: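 HL-60 cells in RPMI1640 with 5% FBS were seeded at about 8 × 10⁴ cells/mL and given compound from a 2 mM ethanol stock (final ethanol below 0.5%) for 4 days. Differentiation was scored by NBT reduction: 20 min at 37 °C with 0.2% NBT and 200 ng/mL TPA, counting formazan-positive cells among at least 200. EC₅₀ is the concentration differentiating 50% of cells with compound alone.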

HL-60 [3] = assay: Inhibition of Am80-induced cell differentiation in human HL60 cells by NBT reduction assay; format: functional, cell-based
In short: (§1)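 Cells were co-treated with 3.3 × 10⁻¹⁰ M Am80 plus test compound (ethanol, final below 0.5%), seeded at about 8 × 10⁴ cells/mL in RPMI1640 with 5% FBS, and held 4 days. The percentage of differentiated cells was determined by NBT/TPA reduction (20 min, 37 °C), counting at least 200 cells.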

HL-60 [4] = assay: Inhibition of Am80-induced cell differentiation in human HL60 cells at 1 x 10^-6 M after 4 days by NBT reduction assay; format: functional; conditions: HL-60, 96 h; in short: as §1
HL-60 [5] = assay: Inhibition of Am80-induced cell differentiation in human HL60 cells at 1 x 10^-7 M after 4 days by NBT reduction assay; format: functional; conditions: HL-60, 96 h; in short: as §1
[6] = molecular target: Retinoic acid receptor beta (Homo sapiens) (UniProt P10826); assay: Antagonist activity at human RARbeta expressed in COS-1 cells assessed as inhibition of Am80-induced transactivation by luciferase reporter gene assay
[7] = tested on: Retinoid X receptor beta (Mus musculus); assay: Antagonist activity at mouse RXRbeta expressed in COS-1 cells assessed as inhibition of PA024-induced transactivation by luciferase reporter gene assay
[8] = molecular target: Retinoic acid receptor alpha (Homo sapiens) (UniProt P10276); assay: Antagonist activity at human RARalpha expressed in COS-1 cells assessed as inhibition of Am80-induced transactivation by luciferase reporter gene assay
[9] = molecular target: Retinoic acid receptor gamma (Homo sapiens) (UniProt P13631); assay: Antagonist activity at human RARgamma expressed in COS-1 cells assessed as inhibition of ATRA-induced transactivation by luciferase reporter gene assay
[10] = molecular target: Retinoic acid receptor RXR-alpha (Mus musculus) (UniProt P28700); assay: Antagonist activity at mouse RXRalpha expressed in COS-1 cells assessed as inhibition of PA024-induced transactivation by luciferase reporter gene assay
[11] = tested on: Retinoid X receptor gamma (Mus musculus); assay: Antagonist activity at mouse RXRgamma expressed in COS-1 cells assessed as inhibition of PA024-induced transactivation by luciferase reporter gene assay

Chain of Retinoic acid receptor beta (Homo sapiens) (P10826 whole entry, looked up): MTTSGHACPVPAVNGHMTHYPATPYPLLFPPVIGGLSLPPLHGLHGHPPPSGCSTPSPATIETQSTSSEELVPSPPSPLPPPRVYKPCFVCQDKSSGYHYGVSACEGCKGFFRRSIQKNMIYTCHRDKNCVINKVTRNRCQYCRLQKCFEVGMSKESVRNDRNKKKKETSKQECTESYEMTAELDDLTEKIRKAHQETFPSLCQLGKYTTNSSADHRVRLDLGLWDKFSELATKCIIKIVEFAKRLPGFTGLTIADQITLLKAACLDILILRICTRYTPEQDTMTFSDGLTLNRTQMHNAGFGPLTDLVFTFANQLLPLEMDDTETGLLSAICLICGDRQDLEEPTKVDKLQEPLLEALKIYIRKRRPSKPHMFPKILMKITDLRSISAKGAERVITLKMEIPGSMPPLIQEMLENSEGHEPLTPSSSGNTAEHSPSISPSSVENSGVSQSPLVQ
Chain of Retinoic acid receptor alpha (Homo sapiens) (P10276 whole entry, looked up): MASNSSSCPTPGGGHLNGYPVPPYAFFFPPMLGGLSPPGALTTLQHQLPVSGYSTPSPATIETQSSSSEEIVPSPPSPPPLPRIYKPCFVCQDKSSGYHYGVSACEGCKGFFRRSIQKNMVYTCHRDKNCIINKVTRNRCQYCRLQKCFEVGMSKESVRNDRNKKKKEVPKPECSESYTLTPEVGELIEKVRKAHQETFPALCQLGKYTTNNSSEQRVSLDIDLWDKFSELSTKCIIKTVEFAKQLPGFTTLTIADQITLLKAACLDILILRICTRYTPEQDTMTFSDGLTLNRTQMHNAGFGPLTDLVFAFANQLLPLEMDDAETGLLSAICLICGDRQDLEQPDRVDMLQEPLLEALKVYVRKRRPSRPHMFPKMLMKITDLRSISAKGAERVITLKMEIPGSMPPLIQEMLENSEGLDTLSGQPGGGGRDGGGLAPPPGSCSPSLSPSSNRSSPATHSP
Chain of Retinoic acid receptor gamma (Homo sapiens) (P13631 whole entry, looked up): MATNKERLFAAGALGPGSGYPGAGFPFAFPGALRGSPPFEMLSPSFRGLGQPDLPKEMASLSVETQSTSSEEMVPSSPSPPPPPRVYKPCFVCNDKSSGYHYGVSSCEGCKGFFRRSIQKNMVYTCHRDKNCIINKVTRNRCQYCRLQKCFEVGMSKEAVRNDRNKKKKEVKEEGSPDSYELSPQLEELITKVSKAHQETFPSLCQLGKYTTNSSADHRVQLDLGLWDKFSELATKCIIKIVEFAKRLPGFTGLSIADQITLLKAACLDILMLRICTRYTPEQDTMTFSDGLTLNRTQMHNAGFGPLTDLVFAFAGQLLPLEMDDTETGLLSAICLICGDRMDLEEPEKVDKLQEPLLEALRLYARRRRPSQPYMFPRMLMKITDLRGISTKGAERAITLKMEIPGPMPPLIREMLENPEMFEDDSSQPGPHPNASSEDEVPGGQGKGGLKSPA
Chain of Retinoic acid receptor RXR-alpha (Mus musculus) (P28700 whole entry, looked up): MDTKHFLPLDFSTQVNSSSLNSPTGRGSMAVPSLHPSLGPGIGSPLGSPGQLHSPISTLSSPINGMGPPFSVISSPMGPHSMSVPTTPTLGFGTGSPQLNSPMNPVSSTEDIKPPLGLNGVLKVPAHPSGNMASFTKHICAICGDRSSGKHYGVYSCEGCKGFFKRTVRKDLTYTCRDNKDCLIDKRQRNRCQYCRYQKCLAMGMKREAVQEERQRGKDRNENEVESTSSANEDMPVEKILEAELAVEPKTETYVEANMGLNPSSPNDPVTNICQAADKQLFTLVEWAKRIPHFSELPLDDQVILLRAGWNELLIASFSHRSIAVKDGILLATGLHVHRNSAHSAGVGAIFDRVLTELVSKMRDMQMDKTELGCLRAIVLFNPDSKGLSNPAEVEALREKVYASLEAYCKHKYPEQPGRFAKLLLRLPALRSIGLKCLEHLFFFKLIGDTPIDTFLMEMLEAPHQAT

Row | Structure (SMILES) | Activity (HL-60 [2]) | inhibition (HL-60 [3]) | Differentiated cells % at 1 µM (HL-60 [4]) [%] | Differentiated cells % at 0.1 µM (HL-60 [5]) [%] | further results
1 | CC1(C)CCC(C)(C)c2cc(Nc3ccc(C(=O)O)cc3)ccc21 | – | – | – | – | SEC50 (HL-60 [1]): 2 ×10⁻⁸ M; EC50 (HL-60 [2]; Homo sapiens, HL-60, read-out: EC50): 680 nM
2 | CCOc1c(F)c(F)c(CN(c2ccc(C(=O)O)cc2)c2ccc3c(c2)C(C)(C)CCC3(C)C)c(F)c1F | inactive | Dose-dependent effect | < 10 | < 10 | inhibition [6]: Dose-dependent effect; inhibition [7]: inactive; inhibition [8]: Dose-dependent effect; inhibition [9]: Dose-dependent effect; inhibition [10]: inactive; inhibition [11]: inactive
3 | CCCCCCCCN(c1ccc(C(=O)O)cc1)c1ccc2c(c1)C(C)(C)CCC2(C)C | inactive | Dose-dependent effect | < 10 | – | –
4 | CC1(C)CCC(C)(C)c2cc(N(Cc3ccc(C(F)(F)F)cc3)c3ccc(C(=O)O)cc3)ccc21 | inactive | Dose-dependent effect | < 10 | – | –
5 | CC1(C)CCC(C)(C)c2cc(N(CC3CC3)c3ccc(C(=O)O)cc3)ccc21 | – | – | – | – | SEC50 (HL-60 [1]): 8.1 ×10⁻¹⁰ M; EC50 (HL-60 [2]; hl-60): Not Active
6 | CC1(C)CCC(C)(C)c2cc(N(Cc3ccccc3)c3ccc(C(=O)O)cc3)ccc21 | inactive | – | – | – | –
7 | Cc1ccc(CN(c2ccc(C(=O)O)cc2)c2ccc3c(c2)C(C)(C)CCC3(C)C)cc1 | inactive | Dose-dependent effect | < 10 | – | –
8 | CC1(C)CCC(C)(C)c2cc(N(Cc3ccccc3-c3ccccc3)c3ccc(C(=O)O)cc3)ccc21 | inactive | Dose-dependent effect | < 10 | 10 | –
9 | CC1(C)CCC(C)(C)c2cc(N(Cc3ccc4ccccc4c3)c3ccc(C(=O)O)cc3)ccc21 | inactive | Dose-dependent effect | < 10 | 30 | –
10 | CCCCCCCN(c1ccc(C(=O)O)cc1)c1ccc2c(c1)C(C)(C)CCC2(C)C | inactive | Dose-dependent effect | < 10 | – | inhibition [6]: Dose-dependent effect; inhibition [7]: inactive; inhibition [8]: Dose-dependent effect; inhibition [9]: Dose-dependent effect; inhibition [10]: inactive; inhibition [11]: inactive
